According to ChEMBL document CHEMBL1121364, “Nucleoside conjugates as potential antitumor agents. 3. Synthesis and antitumor activity of 1-(beta-D-arabinofuranosyl)cytosine conjugates of corticosteroids” (1980):

Experiments:
L1210 [1] = assay: Antitumor activity in the mice with intraperitoneal implanted L1210 lymphoid leukemia at the dose 9.2 and 14.9 mg/kg/day x 5 was determined as percentage increase in the life span as compared with control tumor bearers; assay type: functional, Mus musculus
Method in brief: (§1)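 C3D2F1/J female mice (C3H/HeJ female × DBA/2J male), groups of six to eight, average weight 25 g. Inoculated ip with 1 × 10^6 L1210 ascites cells taken from DBA/2Ha donor mice bearing 3-5 day old tumors. Compounds were dissolved in 0.154 N NaOH, neutralized with 0.154 N HCl (final 0.9% NaCl), and given ip daily for 5 days from 24 h post-implant. Median survival T/C; ILS = (T/C − 1) × 100; 30-day survivors counted.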

L1210 [2] = assay: Antitumor activity in the mice with intraperitoneal implanted L1210 lymphoid leukemia at the dose 34.8 and 56.1 mg/kg/day x 5 was determined and number of animals survived on 30 th day were reported; 0/8; assay type: functional, Mus musculus
Method in brief: (§2)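 Female C3D2F1/J mice (C3H/HeJ × DBA/2J), groups of six to eight, average weight 25 g. Each mouse got 1 × 10^6 L1210 ascites cells ip, taken from DBA/2Ha donor mice bearing 3-5 day tumors. Compound was dissolved in 0.154 N NaOH and neutralized with 0.154 N HCl (final 0.9% NaCl). Dosed ip daily ×5, starting 24 h after implant. Recorded body weight change on day 8, survival range, median survival and 30-day survivors. ILS = (T/C − 1) × 100.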

L1210 [3] = assay: Antitumor activity in the mice with intraperitoneal implanted L1210 lymphoid leukemia at the dose of 34.8 and 56.1 mg/kg/day x 5 was determined as mean survival of treated group compared to untreated; 9.5/9; assay type: functional, Mus musculus; method in brief: as §1
L1210 [4] = assay: Antitumor activity in the mice with intraperitoneal implanted L1210 lymphoid leukemia at the dose 9.2 and 14.9 mg/kg/day x 5 was determined as Survival time in days; Range is 8-10 days; assay type: functional, Mus musculus; method in brief: as §1
L1210 [5] = assay: Antitumor activity in the mice with intraperitoneal implanted L1210 lymphoid leukemia at the dose 34.8 and 56.1 mg/kg/day x 5 was determined as percentage increase in the life span as compared with control tumor bearers; assay type: functional, Mus musculus; method in brief: as §2
L1210 [6] = assay: Antitumor activity in mice with intraperitoneal implanted L1210 lymphoid leukemia at the dose 34.8 and 56.1 mg/kg/day x 5 was determined as weight change (g/mouse) on 8th day; assay type: functional
Method in brief: (§3)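 C3D2F1/J female mice (C3H/HeJ × DBA/2J), groups of six to eight, average 25 g, inoculated ip with 1 × 10^6 L1210 ascites cells taken from DBA/2Ha donor mice carrying 3-5 day tumors. Compound dissolved in 0.154 N NaOH, then neutralized with 0.154 N HCl to give 0.9% NaCl. Given ip daily for 5 consecutive days starting 24 h after implantation. Body weight change per mouse recorded on day 8.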

L1210 [7] = assay: Antitumor activity in the mice with intraperitoneal implanted L1210 lymphoid leukemia at the dose of 9.2 and 14.9 mg/kg/day x 5 was determined as mean survival of treated group compared to untreated; 9.5/9; assay type: functional, Mus musculus
L1210 [8] = assay: Antitumor activity in the mice with intraperitoneal implanted L1210 lymphoid leukemia at the dose 34.8 and 56.1 mg/kg/day x 5 was determined as Survival time in days; Range is 8-9 days; assay type: functional, Mus musculus; method in brief: as §2
L1210 [9] = assay: Antitumor activity in mice with intraperitoneal implanted L1210 lymphoid leukemia at the dose 9.2 and 14.9 mg/kg/day x 5 was determined as weight change (g/mouse) on 8th day; assay type: functional; method in brief: as §3
L1210 [10] = assay: Antitumor activity in the mice with intraperitoneal implanted L1210 lymphoid leukemia at the dose 9.2 and 14.9 mg/kg/day x 5 was determined and number of animals survived on 30 th day were reported; 0/6; assay type: functional, Mus musculus; method in brief: as §1

C[C@@H]1C[C@H]2[C@@H]3CCC4=CC(=O)C=C[C@]4(C)[C@@]3(F)[C@@H](O)C[C@]2(C)[C@@]1(O)C(=O)CO.Nc1ccn([C@@H]2O[C@H](CO)[C@@H](O)[C@@H]2O)c(=O)n1
ILS (L1210 [1]): -14% | Survivors (L1210 [2]): 0 | T/C (L1210 [3]): 8.5 | Survival time (L1210 [4]): 8 days | ILS (L1210 [5]): -6% | Weight change (L1210 [6]): -2.72 g mouse-1 | T/C (L1210 [7]): 9.5 | Survival time (L1210 [8]): 8 days | Weight change (L1210 [9]): -4.23 g mouse-1 | Survivors (L1210 [10]): 0
